Test results taken from paper PMC3288198 (ACS Chemical Biology, 2011).
“Also recorded” adds a separate entry of the source. Like-named read-outs stand apart in the source and are kept apart here. Where a SMILES comes first, the peptide text is derived from it. The star is where a group is joined. Cbz = O=C(OCc1ccccc1)*

How the values were obtained:
FLT-3 and STAT5 = test: Western blot of FLT-3 and STAT5 levels in MV4-11 cells; assay type: cell-based, human; conditions: for effect on FLT-3 and STAT5 protein levels: 3 hr post-treatment
How it was run: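 MV4-11 cells cultured with 10% heat-inactivated FBS at 37°C, 5% CO2. Exposed to a concentration series of test compound, harvested 3 hr post-treatment. Lysed in low-salt Tris pH 7.4 buffer containing 1 μM TSA and sonicated. Lysates denatured in LDS and run on 4–12% gradient gels. Blots probed for FLT-3, STAT5, Erk and phospho-Erk; HRP secondary with ECL detection.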

acetylated tubulin [1] = test: Western blot of acetylated tubulin in MV4-11 cells; assay type: cell-based, human
How it was run: (§1)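 MV4-11 cells (10% heat-inactivated FBS, 37°C, 5% CO2) treated with test compound at a range of concentrations. Washed in cold HBSS and lysed 30 min in low-salt Tris pH 7.4 buffer with protease/phosphatase inhibitors and 1 μM TSA, then sonicated. LDS-denatured lysates run on 4–12% gradient gels. Probes: acetyl-H3, acetyl-H4, total H3, acetyl-α-tubulin, tubulin. HRP secondary, ECL read-out.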

[2] = tested on: mitogen stimulated proliferating PBMC; test: MTS cell proliferation assay, proliferating PBMC; assay type: cell-based, human; conditions: proliferating PBMC vs AML cells ex vivo
HDAC6 [3] = molecular target: T1, HDAC6 (Homo sapiens, UniProt Q9UBN7); test: HDAC deacetylase homogenous fluorescence assay, HDAC6; assay type: biochemical; conditions: for concentration above which HDAC6 was inhibited: data not shown
T1 sequence (Q9UBN7 1-1215): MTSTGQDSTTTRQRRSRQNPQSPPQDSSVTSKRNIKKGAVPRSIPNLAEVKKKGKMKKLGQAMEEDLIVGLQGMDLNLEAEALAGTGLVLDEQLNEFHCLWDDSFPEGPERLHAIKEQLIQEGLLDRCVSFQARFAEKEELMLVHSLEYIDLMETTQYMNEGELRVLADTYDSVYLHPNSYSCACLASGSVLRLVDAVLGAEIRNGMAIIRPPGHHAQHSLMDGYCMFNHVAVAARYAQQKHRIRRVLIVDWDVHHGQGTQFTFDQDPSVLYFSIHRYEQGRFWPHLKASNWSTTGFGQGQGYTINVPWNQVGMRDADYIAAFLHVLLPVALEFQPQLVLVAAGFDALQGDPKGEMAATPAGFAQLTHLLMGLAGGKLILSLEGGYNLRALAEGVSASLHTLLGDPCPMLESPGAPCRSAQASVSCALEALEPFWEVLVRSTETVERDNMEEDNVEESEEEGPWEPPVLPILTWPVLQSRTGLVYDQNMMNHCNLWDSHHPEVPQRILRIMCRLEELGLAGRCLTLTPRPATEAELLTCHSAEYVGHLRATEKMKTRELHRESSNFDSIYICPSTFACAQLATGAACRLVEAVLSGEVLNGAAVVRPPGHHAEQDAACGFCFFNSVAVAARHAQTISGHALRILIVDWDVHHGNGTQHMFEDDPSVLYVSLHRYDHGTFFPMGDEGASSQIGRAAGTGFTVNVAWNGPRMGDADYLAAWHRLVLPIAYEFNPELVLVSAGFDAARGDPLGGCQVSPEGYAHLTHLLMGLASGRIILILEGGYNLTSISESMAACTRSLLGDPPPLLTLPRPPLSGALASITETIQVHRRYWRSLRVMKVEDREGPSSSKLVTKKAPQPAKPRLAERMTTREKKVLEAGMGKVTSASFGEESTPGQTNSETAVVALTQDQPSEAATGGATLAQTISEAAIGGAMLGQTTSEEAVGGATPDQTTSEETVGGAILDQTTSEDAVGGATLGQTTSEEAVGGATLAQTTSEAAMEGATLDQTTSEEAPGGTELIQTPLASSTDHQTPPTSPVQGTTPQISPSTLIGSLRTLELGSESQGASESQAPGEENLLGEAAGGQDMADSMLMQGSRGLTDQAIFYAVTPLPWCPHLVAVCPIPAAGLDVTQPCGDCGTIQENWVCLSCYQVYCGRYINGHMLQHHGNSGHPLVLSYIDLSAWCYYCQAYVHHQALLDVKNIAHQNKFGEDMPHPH
How it was run: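 Baculovirus-expressed recombinant human enzyme (HDAC3 as HDAC3/N-CoR2 complex) incubated with serially diluted test compound over a 12-point titration. Substrate: acetylated AMC-K(Ac)GL. Deacetylated product cleaved by lysine peptidase to free MCA, read at ex 355/em 460 nm. Data normalised to control plate by plate. IC50 and SD from non-linear regression; Ki via Cheng-Prusoff, Ki = IC50/(1+[S]/Km).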

ubiquitinated protein = test: Western blot of total ubiquitinated protein in MV4-11 cells; assay type: cell-based, human; conditions: within 3 hr
[4] = tested on: full panel of human recombinant HDAC enzymes; test: Inhibition profile over full panel of HDACs; assay type: biochemical
How it was run: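 Panel of recombinant human HDAC1–11, 12-point titration of test compound per isozyme. Substrates: AMC-K(Ac)GL for HDAC1, 2, 3/N-CoR2, 6 and 10; AMC-K(TFA)GL for HDAC4, 5, 7, 8, 9 and 11. Peptidase-released MCA fluorescence at ex 355/em 460 nm, normalised to controls. IC50 by non-linear regression.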

[5] = tested on: acetylated histone H3 and H4; test: Western blot of acetylated histone H3/H4 in MV4-11 cells; assay type: cell-based, human
How it was run: as §1

Hsp90 acetylation [6] = test: Immunoprecipitation/immunoblot of Hsp90 acetylation in MV4-11 cells; assay type: cell-based, human; conditions: 3 hr post-treatment
How it was run: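 MV4-11 AML cells (10% heat-inactivated FBS, 37°C, 5% CO2) treated with test compound, harvested 3 hr post-treatment. Cells washed in cold HBSS, lysed 30 min in low-salt buffer (50 mM Tris-HCl pH 7.4, 150 mM NaCl, 10% glycerol, Triton X-100, protease/phosphatase inhibitors, 1 μM TSA), then sonicated. Hsp90 pulled down on Hsp90-conjugated beads for 1 hr. Blots probed for Hsp90, acetyl-lysine and acetyl-Hsp90 K69.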

acetylated tubulin [7] = test: Western blot of acetylated tubulin in PBMC; assay type: cell-based, human; conditions: PBMC from normal donors, 3 hr post-treatment
Hsp90 acetylation [8] = conditions: 16 hrs post inhibitor treatment; cited from earlier work
HDAC6 [9] = conditions: cited from earlier work

| Molecule | induction of acetylated tubulin (acetylated tubulin [1]) | effect on acetylated histone H3/H4 levels [5] | effect on FLT-3 and STAT5 protein levels (FLT-3 and STAT5) | induction of Hsp90 acetylation (Hsp90 acetylation [6]) | also measured |
| --- | --- | --- | --- | --- | --- |
| CC(C)C[C@@H](C=O)NC(=O)[C@H](CC(C)C)NC(=O)[C@H](CC(C)C)NC(=O)OCc1ccccc1 [MG132] (Cbz-Leu-Leu-Leu-aldehyde) | – | – | – | – | prevention of STAT5 degradation caused by HDAC6 inhibition (FLT-3 and STAT5; 10 μM MG132 co-treatment): did not prevent STAT5 degradation; rescue of FLT-3 degradation caused by HDAC6 inhibition (FLT-3 and STAT5; 10 μM MG132 co-treatment): rescued |
| O=C1C=C(NCc2ccccc2)C(=O)c2ccccc21 [NQN-1, 2-benzyl-amino-naphthoquinone] | selectively induced hyperacetylated tubulin | without an increase in histone H3 and H4 acetylation; also recorded: unexpectedly caused a decrease in acetylated histone H4 | decrease within 3 hr | induces Hsp90 acetylation | selectivity, proliferating PBMC over AML (MV4-11) cell toxicity [2]: 4 fold; IC50 (HDAC6 [3]; read-out: HDAC6 IC50, 12 point titration, acetylated substrate): 5.54 ± 0.9 µM; Ki (HDAC6 [3]; read-out: HDAC6 Ki, converted from IC50 using Cheng-Prusoff equation): 1.3 ± 0.22 µM; total ubiquitinated protein level (ubiquitinated protein): increase in total ubiquitinated protein level; HDAC inhibition profile / selectivity over the panel [4]: did not inhibit other HDACs in our panel; tubulin acetylation level in PBMC (acetylated tubulin [7]): did not increase |
| O=C(CCCCCCC(=O)Nc1ccccc1)NO [SAHA, Suberoylanilide hydroxamic acid] | induces both acetylated tubulin and histone | induces both acetylated tubulin and histone | did not induce Hsp90 acetylation or reduce FLT-3 and STAT5 levels | did not induce Hsp90 acetylation | – |
| CC(/C=C/C(=O)NO)=C\[C@@H](C)C(=O)c1ccc(N(C)C)cc1 [TSA] | – | – | did not induce Hsp90 acetylation or reduce FLT-3 and STAT5 levels | did not induce Hsp90 acetylation | – |
| CC1=C(C/C=C(\C)CCC[C@H](C)CCC[C@H](C)CCCC(C)C)C(=O)c2ccccc2C1=O [Vitamin K1] | – | – | – | – | concentration above which HDAC6 was inhibited (HDAC6 [3]): above 200 μM |
| Cc1ccc(NC(=O)CCCCCC(=O)Nc2ccccc2N)cc1 [inhibitor 106] | – | only induces hyperacetylated histone H3/H4 | did not induce Hsp90 acetylation or reduce FLT-3 and STAT5 levels | did not induce Hsp90 acetylation | – |
| O=C(CCCCCCC(=O)Nc1ccc([C@H]2O[C@@H](CSc3nc(-c4ccccc4)c(-c4ccccc4)o3)C[C@@H](c3ccc(CO)cc3)O2)cc1)NO [tubacin] | – | decreases in acetylated histones | – | – | induction of Hsp90 acetylation (Hsp90 acetylation [8]): does not significantly increase Hsp90 acetylation |
| CN1CCc2c(c3ccccc3n2Cc2ccc(C(=O)NO)cc2)C1 [tubastatin A] | higher induction of tubulin acetylation | decreases in acetylated histones | – | No induction of Hsp90 acetylation | selectivity for HDAC6 over HDAC1 (HDAC6 [9]): > 1000 |
| CC1=CC(=O)c2ccccc2C1=O [vitamin K3, 2-methyl-naphthoquinone] | – | – | – | – | IC50 (HDAC6 [3]): 25 µM; HDAC inhibition profile / selectivity over the panel [4]: selectively inhibited HDAC6 and HDAC8 at low μM |
| Vitamin K2 | – | – | – | – | concentration above which HDAC6 was inhibited (HDAC6 [3]): above 200 μM |
